Laboratory results as given in ChEMBL document CHEMBL3271986, “Studies on vitamin D (calciferol) and its analogues. 10. Side-chain analogues of 25-hydroxyvitamin D3” (J Med Chem, 1977).
Calls of active or inactive are those of the source. No cut-off for these calls is given here.

How the values were obtained:
Format in all cases: functional, organism-based
Gallus gallus [1] = test: Induction of intestinal [45Ca2+] absorption in rachitic white leghorn cockerel assessed as radioactivity in serum at 32.5 nmol, ip measured up to 96 hrs relative to control
Method in brief: (§1)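 Rachitic chicks (3 weeks on low-calcium diet lacking vitamin D, then zero-calcium diet for 3 days) were dosed ip in 0.2 ml propanediol-ethanol (3/1); solvent-only -D controls. At assay, 5 µCi 45Ca2+ plus 4 mg 40Ca2+ carrier was placed into the surgically exposed duodenum under light ether anesthesia. Serum radioactivity (0.2 ml) read 30 min later. Mean ± SEM, 8-10 birds.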

Gallus gallus [2] = test: Induction of bone calcium mobilization in rachitic white leghorn cockerel assessed as Ca2+ level in serum at 32.5 nmol, ip measured up to 96 hrs by atomic absorption spectrometric analysis relative to control
Method in brief: (§2)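 Cockerels raised 3 weeks on rachitogenic low-calcium diet without vitamin D, then zero-calcium diet for 3 days before assay. Compound given ip in 0.2 ml 1,2-propanediol-ethanol (3/1); -D controls received solvent only, +D controls 6.5 nmol vitamin D3 24 h before assay. Serum Ca2+ measured by atomic absorption spectrometry on diluted serum. Mean ± SEM, 8-10 birds.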

Gallus gallus [3] = test: Induction of bone calcium mobilization in rachitic white leghorn cockerel assessed as Ca2+ level in serum up to 97.5 nmol, ip measured at 24 hrs by atomic absorption spectrometric analysis relative to control; method in brief: as §2
Gallus gallus [4] = test: Induction of intestinal [45Ca2+] absorption in rachitic white leghorn cockerel assessed as radioactivity in serum up to 97.5 nmol, ip measured at 24 hrs relative to control; method in brief: as §1
Gallus gallus [5] = test: Induction of bone calcium mobilization in rachitic white leghorn cockerel assessed as Ca2+ level in serum up to 78 nmol, ip treated 24 hrs prior to testing measured at 24 hrs post treatment by atomic absorption spectrometric analysis
Method in brief: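 White Leghorn cockerels reared 3 weeks on a rachitogenic low-calcium diet without vitamin D, then zero-calcium diet for 3 days before assay. Single intraperitoneal dose in 0.2 ml 1,2-propanediol-ethanol (3/1) 24 h before assay; vehicle-only rachitic and vitamin D3 controls. Blood taken after decapitation and allowed to clot. Serum calcium measured by atomic absorption spectrometry on diluted samples. Mean ± SEM, 8-10 birds.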

Gallus gallus [6] = test: Induction of intestinal [45Ca2+] absorption in rachitic white leghorn cockerel assessed as radioactivity in serum up to 78 nmol, ip treated 24 hrs prior to testing measured at 24 hrs post treatment
Method in brief: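 Rachitic White Leghorn cockerels (3 weeks rachitogenic low-calcium diet without vitamin D, zero-calcium diet for the last 3 days). Dosed intraperitoneally in 0.2 ml propanediol-ethanol (3/1) 24 h before assay. Under light ether anaesthesia the duodenum was exposed and given 5 μCi 45Ca2+ plus 4 mg carrier 40Ca2+. After 30 min, decapitation; radioactivity counted in 0.2 ml serum. Mean ± SEM, 8-10 birds.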

Gallus gallus [7] = test: Induction of intestinal [45Ca2+] absorption in rachitic white leghorn cockerel assessed as radioactivity in serum at 130 nmol, ip measured at 24 hrs; method in brief: as §1
Gallus gallus [8] = test: Induction of bone calcium mobilization in rachitic white leghorn cockerel assessed as Ca2+ level in serum at 130 nmol, ip measured at 24 hrs by atomic absorption spectrometric analysis; method in brief: as §2

| Structure (SMILES) | Activity (Gallus gallus [1]) | Activity (Gallus gallus [2]) | Activity (Gallus gallus [3]) | Activity (Gallus gallus [4]) | Activity (Gallus gallus [5]) | Activity (Gallus gallus [6]) | Activity (Gallus gallus [7]) | Activity (Gallus gallus [8]) |
| --- | --- | --- | --- | --- | --- | --- | --- | --- |
| C=C1CC[C@H](O)C/C1=C/C=C1\CCC[C@]2(C)[C@@H](C(C)(C)O)CC[C@@H]12 | inactive | inactive | inactive | inactive | – | – | – | – |
| C=C1CC[C@H](O)C/C1=C/C=C1\CCC[C@]2(C)[C@@H]([C@H](C)C(C)(C)O)CC[C@@H]12 | inactive | inactive | inactive | inactive | – | – | – | – |
| C=C1CC[C@H](O)C/C1=C/C=C1\CCC[C@]2(C)[C@@H]([C@H](C)CC(C)(C)O)CC[C@@H]12 | inactive | inactive | inactive | inactive | – | – | – | – |
| C=C1CC[C@H](O)C/C1=C/C=C1\CCC[C@]2(C)[C@@H]([C@H](C)CCCC(C)C)CC[C@@H]12 | – | – | – | – | Active | Active | – | – |
| C=C1CC[C@H](O)C/C1=C/C=C1\CCC[C@]2(C)[C@@H]([C@H](C)CCC(C)(C)O)CC[C@@H]12 | inactive | inactive | inactive | inactive | – | – | – | – |
| C=C1CC[C@H](O)C/C1=C/C=C1\CCC[C@]2(C)[C@@H]([C@H](C)CCCCC(C)(C)O)CC[C@@H]12 | – | – | – | – | Active | Active | Active | Active |
